SMILES strings stand for the structures.

The results in this text go back to ChEMBL document CHEMBL2321841, “Structure-based drug design and potent anti-cancer activity of tricyclic 5:7:5-fused diimidazo[4,5-d:4',5'-f][1,3]diazepines” (Bioorg Med Chem, 2013).

Holding throughout (type): functional, cell-based
For assay [1], the system named is OVCAR-3. Kind of assay: Cytotoxicity against human OVCAR3 cells after 72 hrs by WST1 assay. As to conditions: OVCAR-3, 72 h. In a few lines: (§1)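 Cells were seeded the day before dosing at 0.5–1.7 × 10^3 cells/well in RPMI + 10% FBS. Compounds were dissolved in DMSO (stocks 100–200 mM) and tested at nine concentrations from 100 μM to 5 nM, in 4 replicates per dilution, with experiments repeated 1x or 2x. Exposure was 72 h at 37°C, 5% CO2, against a DMSO vehicle control. WST-1 was then added for 4 h and absorbance read at 450–690 nm.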

The nature of assay [2]: Cytotoxicity against human H460 cells after 72 hrs by WST1 assay. As to conditions: NCI-H460, 72 h. In a few lines:
as §1
On the technique in general: Formazan colour is commonly taken as a measure of viable cells.

The subject of assay [3] is MCF7. Briefly: Cytotoxicity against human MCF7 cells after 72 hrs by WST1 assay. As to conditions: MCF7, 72 h. In a few lines: as §1
Assay [4] concerns MDA-MB-231. Kind of assay: Cytotoxicity against human MDA-MB-231 cells after 72 hrs by WST1 assay. The conditions noted are these: MDA-MB-231, 72 h. In a few lines:
as §1

The subject of assay [5] is PC-3. Kind of assay: Cytotoxicity against human PC3 cells after 72 hrs by WST1 assay. The conditions noted are these: PC-3, 72 h. In a few lines:
as §1

Assay [6] concerns A549. Kind of assay: Cytotoxicity against human A549 cells after 72 hrs by WST1 assay. The conditions noted are these: A549, 72 h. In a few lines: as §1

Consider `COc1ccc(Cn2cnc3c4nc(=O)n(Cc5cccc(C(F)(F)F)c5)c-4ncnc32)cc1`, for which the IC50 (as a rule, the concentration at which inhibition is half-maximal) in assay [1] stood at 3680 nM; in assay [2], 3100 nM; in assay [3] it was 4310 nM; in assay [4], 4610 nM; in assay [5], 8300 nM; in assay [6] it was 3190 nM.
Turning to `COc1ccc(Cn2cnc3c4nc(=O)n(Cc5cccc(F)c5)c-4ncnc32)cc1`, the IC50 was found to be 3180 nM in assay [1]; 1240 nM in assay [2]; 1640 nM in assay [3]; 2700 nM in assay [4]; 1830 nM in assay [5]; 1200 nM in assay [6].
As to `COc1ccc(Cn2cnc3c4nc(=O)n(Cc5ccc(Br)cc5)c-4ncnc32)cc1`, the half-maximal inhibitory concentration (IC50) in assay [1] was 1620 nM; in assay [2] it was 570 nM; in assay [3] it was 1020 nM; in assay [4], 1160 nM; in assay [5], 980 nM; in assay [6], 630 nM.
With `COc1ccc(Cn2cnc3c4nc(=O)n(Cc5ccc(F)c(F)c5)c-4ncnc32)cc1`, the half-maximal inhibitory concentration (IC50) in assay [1] was 2270 nM; in assay [2] it was 740 nM; in assay [3], 1750 nM; in assay [4] it was 1700 nM; in assay [5], 1590 nM; in assay [6], 990 nM.
For the molecule `COc1ccc(Cn2cnc3c4nc(=O)n(Cc5cccc(Br)c5)c-4ncnc32)cc1`, the half-inhibitory concentration (IC50) was determined as 1540 nM in assay [1]; 1170 nM in assay [2]; 1850 nM in assay [3]; 1530 nM in assay [4]; 2570 nM in assay [5]; 1370 nM in assay [6].
As for `COc1ccc(Cn2cnc3c4nc(=O)n(Cc5ccc(Cl)cc5)c-4ncnc32)cc1`, the IC50 in assay [1] was 880 nM; in assay [2], 850 nM; in assay [3], 2380 nM; in assay [4], 970 nM; in assay [5], 920 nM; in assay [6] it was 780 nM.
On to `COc1ccc(Cn2cnc3c4nc(=O)n(Cc5ccc(OCCO)cc5)c-4ncnc32)cc1`, for which the IC50 is 13200 nM in assay [1]; 10900 nM in assay [2]; 27200 nM in assay [3]; 10600 nM in assay [4]; 19700 nM in assay [5]; 12300 nM in assay [6].
